According to ChEMBL document CHEMBL3616446, “Structure activity optimization of 6H-pyrrolo[2,3-e][1,2,4]triazolo[4,3-a]pyrazines as Jak1 kinase inhibitors” (Bioorg Med Chem Lett, 2015):

How the values were obtained:
UT7 = experiment: Selectivity ratio for inhibition of JAK2 in human UT7 cells to inhibition of JAK1 in human TF1 cells; type: cell-based
Summary of the method: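 Cell-based pSTAT read-outs. Jak1: IL-6-stimulated pSTAT3 in TF-1 cells. Jak2: Epo-stimulated pSTAT5 in UT-7 cells. Full-length endogenous Jak at cellular ATP levels. Run in 96-well format, some in 384-well. Ratio = Jak2 cellular value / Jak1 cellular value.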

[1] = Metabolic stability in Sprague-Dawley rat microsomes assessed as compound remaining at 1 uM measured at 25 mins; type: ADME, Microsome; conditions: read-out: Stability
Summary of the method: (§1)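 Microsomes at 0.25 mg protein with 1 mM NADPH and 1 µM compound, incubated 25 min at 37 °C; % parent remaining at 25 min. Rat: pooled male SD microsomes. Human: pooled male/female microsomes.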

[2] = Metabolic stability in human microsomes assessed as compound remaining at 1 uM measured at 25 mins; type: ADME, Microsome; conditions: read-out: Stability; summary of the method: as §1
[3] = Cmax in Sprague-Dawley rat at 10 mg/kg, po; type: ADME, organism-based; set-up: dose 10 mg/kg, route oral; conditions: in vivo
[4] = AUC (0 to infinity) in Sprague-Dawley rat at 10 mg/kg, po; type: ADME, organism-based; set-up: dose 10 mg/kg, time infinity, route oral; conditions: in vivo
[5] = Plasma clearance in Sprague-Dawley rat at 5 mg/kg, iv; type: ADME, organism-based
Rattus norvegicus = experiment: Antiinflammatory activity in Lewis rat assessed as inhibition of concanavalin A-induced IFNgamma production administered 30 mins prior to concanavalin A challenge measured at 4 hrs by ELISA; type: functional; set-up: concentration or dose not given beside the values
[6] = Oral bioavailability in Sprague-Dawley rat at 10 mg/kg; type: ADME, organism-based; conditions: in vivo

| Compound | Selectivity ratio (UT7) | remaining at 25 min, 1 µM [1] [%] | remaining at 25 min, 1 µM [2] [%] | Cmax [3] [ng/mL] | AUC(0-inf) [4] [ng·h/mL] | clearance [5] [mL/min/kg] | inhibition (INH) (Rattus norvegicus) [%] | bioavailability [6] [%] |
| --- | --- | --- | --- | --- | --- | --- | --- | --- |
| O=S(=O)(N[C@@H]1CCC[C@@H](c2nnc3cnc4[nH]ccc4n23)C1)C1CC1 (racemic) | > 10 | – | – | – | – | – | – | – |
| O=S(=O)(N[C@H]1CC[C@@H](c2nnc3cnc4[nH]ccc4n23)C1)C1CCCC1 | 100 | 68 | 90 | – | – | – | – | – |
| O=S(=O)(N[C@H]1CC[C@@H](c2nnc3cnc4[nH]ccc4n23)C1)c1ccccc1 | 34 | 31 | 42 | – | – | – | – | – |
| CCCS(=O)(=O)N[C@H]1CC[C@@H](c2nnc3cnc4[nH]ccc4n23)C1 | > 20 | – | – | – | – | – | – | – |
| COc1ccc(S(=O)(=O)N[C@H]2CC[C@@H](c3nnc4cnc5[nH]ccc5n34)C2)cc1 | 26 | 61 | 35 | – | – | – | – | – |
| c1cc2c(ncc3nnc(C4CCCCC4)n32)[nH]1 | – | – | – | 170 | 280 | – | – | – |
| CCS(=O)(=O)N[C@H]1CC[C@@H](c2nnc3cnc4[nH]ccc4n23)C1 | 101 | 100 | – | – | – | – | – | – |
| O=S(=O)(N[C@H]1CC[C@@H](c2nnc3cnc4[nH]ccc4n23)C1)c1cccc(Cl)c1 | 54 | 6 | 8 | – | – | – | – | – |
| O=S(=O)(N[C@H]1CC[C@@H](c2nnc3cnc4[nH]ccc4n23)C1)C1CCC1 | 227 | 80 | 85 | 310 | 860 | 41.7 | 40 | 32 |
| O=S(=O)(N[C@H]1CC[C@@H](c2nnc3cnc4[nH]ccc4n23)C1)C1CCCCC1 | > 75 | – | – | – | – | – | – | – |
| O=S(=O)(N[C@H]1CCC[C@@H](c2nnc3cnc4[nH]ccc4n23)C1)C1CC1 (racemic) | 9 | – | – | 10 | 50 | – | 0 | – |
| O=S(=O)(N[C@H]1CC[C@@H](c2nnc3cnc4[nH]ccc4n23)C1)C1CC1 | 17 | 98 | 100 | 230 | 1100 | 48.3 | 55 | 29 |
| CS(=O)(=O)N[C@H]1CC[C@@H](c2nnc3cnc4[nH]ccc4n23)C1 | 34 | – | – | – | – | – | – | – |
| O=S(=O)(N[C@]12CC[C@](c3nnc4cnc5[nH]ccc5n43)(CC1)CC2)C1CC1 | 225 | – | – | 60 | 410 | 51.7 | 31 | 13 |
| O=S(=O)(N[C@H]1CC[C@H](c2nnc3cnc4[nH]ccc4n32)CC1)C1CC1 | > 20 | – | – | – | – | – | – | – |
